In ChEMBL document CHEMBL4316640, “Taichunins A-D, Norditerpenes from Aspergillus taichungensis (IBT 19404)” (J Nat Prod, 2019) one finds inhibition, Activity and IC50 data, which are given here for five compounds.

Active and inactive are the calls of the source. The rule behind the calls is not given here.

In assay [1] the target is T1, Ubiquitin-like modifier-activating enzyme 1 (Homo sapiens) (UniProt P22314).
T1 sequence (whole entry): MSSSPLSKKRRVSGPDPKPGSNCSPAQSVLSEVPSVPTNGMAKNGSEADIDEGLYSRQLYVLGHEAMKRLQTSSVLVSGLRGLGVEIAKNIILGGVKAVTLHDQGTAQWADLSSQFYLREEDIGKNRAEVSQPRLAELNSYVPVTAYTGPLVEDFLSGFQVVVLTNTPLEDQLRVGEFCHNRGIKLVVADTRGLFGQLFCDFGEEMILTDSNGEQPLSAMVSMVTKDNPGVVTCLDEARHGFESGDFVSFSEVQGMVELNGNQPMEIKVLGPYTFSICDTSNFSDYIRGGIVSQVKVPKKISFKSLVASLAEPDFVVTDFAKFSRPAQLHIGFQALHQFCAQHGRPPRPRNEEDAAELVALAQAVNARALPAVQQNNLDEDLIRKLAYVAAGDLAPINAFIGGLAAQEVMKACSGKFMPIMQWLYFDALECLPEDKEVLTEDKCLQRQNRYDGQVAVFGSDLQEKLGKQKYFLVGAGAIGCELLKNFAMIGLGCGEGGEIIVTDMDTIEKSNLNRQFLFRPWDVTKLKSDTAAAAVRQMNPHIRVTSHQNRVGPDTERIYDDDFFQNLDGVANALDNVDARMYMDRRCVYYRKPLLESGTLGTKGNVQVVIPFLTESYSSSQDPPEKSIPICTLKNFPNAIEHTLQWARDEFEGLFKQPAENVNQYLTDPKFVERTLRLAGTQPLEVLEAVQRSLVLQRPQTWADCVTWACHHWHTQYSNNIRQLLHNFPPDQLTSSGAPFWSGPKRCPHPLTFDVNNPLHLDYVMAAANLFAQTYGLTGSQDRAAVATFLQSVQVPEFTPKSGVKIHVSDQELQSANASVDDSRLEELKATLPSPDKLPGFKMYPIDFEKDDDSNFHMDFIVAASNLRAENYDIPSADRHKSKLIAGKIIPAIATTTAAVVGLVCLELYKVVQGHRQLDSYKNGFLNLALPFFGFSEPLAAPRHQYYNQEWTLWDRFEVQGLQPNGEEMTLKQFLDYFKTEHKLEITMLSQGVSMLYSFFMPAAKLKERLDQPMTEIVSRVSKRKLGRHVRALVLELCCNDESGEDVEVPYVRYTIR
As to the kind of experiment: Inhibition of Ubiquitin/Ubiquitin-activating enzyme E1 (unknown origin).

The next assay concerns Osteoclast. As to the kind of experiment: Inhibition of RANKL-induced formation of multinuclear osteoclasts (unknown origin). Format: functional, cell-based.
The target of assay [2] is Ubiquitin-conjugating enzyme E2 N/Ubiquitin-conjugating enzyme E2 variant 1 (Homo sapiens) (UniProt Q13404+P61088). As to the kind of experiment: Inhibition of Ubc13/Uev1A interaction (unknown origin). Format: protein assay.
The test system of another assay is Macrophage. Put plainly: Inhibition of cholesterol ester accumulation in macrophages (unknown origin). In kind it is functional, cell-based.
The next assay concerns Proteasome. As to the kind of experiment: Inhibition of proteasome (unknown origin). In kind it is subcellular. The settings on record: Homo sapiens.
The target in assay [3] is Tumour suppressor p53/oncoprotein Mdm2 (Homo sapiens) (UniProt P04637+Q00987). Put plainly: Inhibition of p53/Mdm2 interaction (unknown origin). Format: protein assay.
Tumour suppressor p53/oncoprotein Mdm2 (Homo sapiens), sequence (P04637 whole entry, looked up): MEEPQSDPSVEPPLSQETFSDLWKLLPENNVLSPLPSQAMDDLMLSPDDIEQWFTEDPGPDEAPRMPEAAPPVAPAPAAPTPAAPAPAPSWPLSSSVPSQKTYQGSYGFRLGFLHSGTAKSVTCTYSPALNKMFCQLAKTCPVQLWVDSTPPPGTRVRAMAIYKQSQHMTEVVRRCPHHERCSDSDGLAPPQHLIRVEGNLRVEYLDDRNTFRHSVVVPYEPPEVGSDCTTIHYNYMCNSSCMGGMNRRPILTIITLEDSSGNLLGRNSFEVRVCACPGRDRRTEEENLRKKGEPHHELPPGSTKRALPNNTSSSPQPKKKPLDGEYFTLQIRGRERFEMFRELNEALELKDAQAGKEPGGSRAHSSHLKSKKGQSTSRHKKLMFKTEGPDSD
Tumour suppressor p53/oncoprotein Mdm2 (Homo sapiens), sequence (Q00987 whole entry, looked up): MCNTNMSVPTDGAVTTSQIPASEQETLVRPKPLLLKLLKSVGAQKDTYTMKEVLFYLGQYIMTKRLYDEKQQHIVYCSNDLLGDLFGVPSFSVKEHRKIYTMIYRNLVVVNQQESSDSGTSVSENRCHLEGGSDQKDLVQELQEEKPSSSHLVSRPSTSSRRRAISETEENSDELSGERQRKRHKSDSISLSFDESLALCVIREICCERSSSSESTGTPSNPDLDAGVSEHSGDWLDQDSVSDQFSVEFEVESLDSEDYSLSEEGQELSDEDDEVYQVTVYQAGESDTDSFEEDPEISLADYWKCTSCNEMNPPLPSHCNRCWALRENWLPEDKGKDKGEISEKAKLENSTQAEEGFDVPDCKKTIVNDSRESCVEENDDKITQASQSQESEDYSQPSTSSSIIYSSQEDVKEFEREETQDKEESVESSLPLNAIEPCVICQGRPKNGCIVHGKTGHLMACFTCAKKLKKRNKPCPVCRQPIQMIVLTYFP
Assay [4] concerns HeLa. As to the kind of experiment: Cytotoxicity in human HeLa cells at 50 uM incubated for 3 days by MTT assay. Format: functional, cell-based. The essentials:
(§1)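 HeLa cells; daunorubicin run alongside as the positive control.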

Assay [5] has as its target Ubiquitin carboxyl-terminal hydrolase 7 (Homo sapiens) (UniProt Q93009). Put plainly: Inhibition of USP7 (unknown origin).
Assay [6] concerns HeLa. As to the kind of experiment: Cytotoxicity in human HeLa cells incubated for 3 days by MTT assay. In kind it is functional, cell-based. Conditions: 72 h. The procedure, abridged:
as §1
In general terms: Tetrazolium dyes change colour on reduction, which living cells bring about.

Ubiquitin carboxyl-terminal hydrolase 7 (Homo sapiens), sequence (Q93009 whole entry, looked up): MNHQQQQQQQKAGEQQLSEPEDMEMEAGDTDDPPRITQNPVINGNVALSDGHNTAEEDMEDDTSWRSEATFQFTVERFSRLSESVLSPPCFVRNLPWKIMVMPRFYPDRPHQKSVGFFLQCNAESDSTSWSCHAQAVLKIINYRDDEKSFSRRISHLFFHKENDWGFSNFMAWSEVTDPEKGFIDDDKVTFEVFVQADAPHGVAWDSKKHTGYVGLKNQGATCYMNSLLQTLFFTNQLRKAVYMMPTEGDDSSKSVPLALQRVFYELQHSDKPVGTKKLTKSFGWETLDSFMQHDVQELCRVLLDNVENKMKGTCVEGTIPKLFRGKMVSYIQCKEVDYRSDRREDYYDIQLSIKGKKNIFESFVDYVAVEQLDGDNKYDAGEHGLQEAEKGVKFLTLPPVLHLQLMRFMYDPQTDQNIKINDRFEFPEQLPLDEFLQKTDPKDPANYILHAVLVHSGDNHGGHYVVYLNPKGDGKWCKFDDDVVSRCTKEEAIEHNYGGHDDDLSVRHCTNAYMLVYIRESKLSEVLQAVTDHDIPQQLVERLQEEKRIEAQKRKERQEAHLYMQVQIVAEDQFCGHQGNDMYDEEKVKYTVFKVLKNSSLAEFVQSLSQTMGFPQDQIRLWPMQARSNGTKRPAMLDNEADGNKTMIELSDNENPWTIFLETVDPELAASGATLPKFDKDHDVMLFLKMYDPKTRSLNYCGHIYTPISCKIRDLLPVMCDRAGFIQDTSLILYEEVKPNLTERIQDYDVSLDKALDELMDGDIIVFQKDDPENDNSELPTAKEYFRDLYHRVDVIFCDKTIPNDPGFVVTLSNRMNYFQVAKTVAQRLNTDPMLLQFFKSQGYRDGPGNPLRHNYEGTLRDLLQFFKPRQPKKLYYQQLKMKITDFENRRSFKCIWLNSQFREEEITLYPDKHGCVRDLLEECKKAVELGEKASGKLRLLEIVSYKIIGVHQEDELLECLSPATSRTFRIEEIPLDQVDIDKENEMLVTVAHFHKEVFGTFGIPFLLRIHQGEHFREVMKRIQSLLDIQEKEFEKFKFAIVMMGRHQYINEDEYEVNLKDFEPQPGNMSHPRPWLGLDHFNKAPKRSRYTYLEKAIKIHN

For the compound `C=C[C@]1(C)CC2=C(O)C(=O)C3=C(CCCC3(C)C)C2=CC1=O`, the inhibition result (in assay [1]; with Osteoclast; in [2]; in the assay on Macrophage; with Proteasome; in [3]) was “inactive” in each case. In addition, the inhibition result in assay [5] was “inactive”. Further, in the assay with HeLa [4], the outcome was inactive.

Regarding `C=C[C@@]1(C)CCC2=C(C(=O)O[C@]23CCCC(C)(C)[C@@H]3C(=O)O[C@@H]2O[C@H](CO)[C@@H](O)[C@H](O)[C@H]2O)[C@@H]1O`, the inhibition result (in assay [1]; in the assay with Osteoclast; in assay [2]; in the assay with Macrophage; with Proteasome; in [3]) was “inactive” throughout. For the same compound, the inhibition entry in assay [5] was “inactive”. The result in the assay with HeLa [4] was inactive.

`C=C[C@@]1(C)CCC2=C(C(=O)O[C@]23CCCC(C)(C)[C@@H]3C(=O)O)[C@@H]1O`: the inhibition result (in assay [1]; with Osteoclast; in assay [2]; in the assay on Macrophage; in the assay with Proteasome; in assay [3]) was “inactive” throughout. The inhibition result in assay [5] was “inactive”. Also, in the assay on HeLa [4], the outcome was inactive.

One may read the IC50 as the midpoint of a concentration-inhibition curve. With `C=C[C@]1(C)C=C2C(=O)O[C@@]34CCCC(C)(C)[C@@H]3C(=O)O[C@@]24CC1`, the IC50 with HeLa [6] turned out to be 4.5 µM. Also, the inhibition result (in [1]; in the assay with Osteoclast; in assay [2]; in the assay on Macrophage; with Proteasome; in assay [3]) was “inactive” each time. Besides, the inhibition result in assay [5] is “inactive”.

Turning to `C=C[C@]1(C)C=C2[C@@H](O)[C@@]3(O)OC(=O)[C@@]4(CCCC(C)(C)[C@H]34)[C@@]2(O)CC1`, the inhibition result (in assay [1]; with Osteoclast; in [2]; in the assay on Macrophage; with Proteasome; in assay [3]) was “inactive” each time. For the same compound, in assay [5], the inhibition result is “inactive”. In the assay on HeLa [4], the result was inactive.
